Source: ChEMBL document CHEMBL4613227, “Synthesis and evaluation of the HIF-1α inhibitory activity of 3(5)-substituted-4-(quinolin-4-yl)- and 4-(2-phenylpyridin-4-yl)pyrazoles as inhibitors of ALK5” (Bioorg Med Chem Lett, 2020)
Activity calls are given as the source filed them. The rule behind the calls is not given here.

Legend:
HCT-116 [1] = test: Induction of apoptosis in human HCT116 cells assessed as late apoptotic cells at 50 uM preincubated for 12 hrs followed by TNF stimulation and measured after 24 hrs by Annexin-V/PI-staining based flow cytometric analysis (reference value: 1.4%); format: functional
[2] = molecular target: Hypoxia-inducible factor 1-alpha (Homo sapiens) (UniProt Q16665); test: Inhibition of HIF1alpha transcriptional activity in hypoxia-induced human HCT116 cells co-transfected with luciferase reporter plasmid containing six copies of HREs and pRL-CMV plasmid by luciferase reporter gene assay; format: cell-based; conditions: HCT-116
Sequence of Hypoxia-inducible factor 1-alpha (Homo sapiens) (Q16665 whole entry, looked up): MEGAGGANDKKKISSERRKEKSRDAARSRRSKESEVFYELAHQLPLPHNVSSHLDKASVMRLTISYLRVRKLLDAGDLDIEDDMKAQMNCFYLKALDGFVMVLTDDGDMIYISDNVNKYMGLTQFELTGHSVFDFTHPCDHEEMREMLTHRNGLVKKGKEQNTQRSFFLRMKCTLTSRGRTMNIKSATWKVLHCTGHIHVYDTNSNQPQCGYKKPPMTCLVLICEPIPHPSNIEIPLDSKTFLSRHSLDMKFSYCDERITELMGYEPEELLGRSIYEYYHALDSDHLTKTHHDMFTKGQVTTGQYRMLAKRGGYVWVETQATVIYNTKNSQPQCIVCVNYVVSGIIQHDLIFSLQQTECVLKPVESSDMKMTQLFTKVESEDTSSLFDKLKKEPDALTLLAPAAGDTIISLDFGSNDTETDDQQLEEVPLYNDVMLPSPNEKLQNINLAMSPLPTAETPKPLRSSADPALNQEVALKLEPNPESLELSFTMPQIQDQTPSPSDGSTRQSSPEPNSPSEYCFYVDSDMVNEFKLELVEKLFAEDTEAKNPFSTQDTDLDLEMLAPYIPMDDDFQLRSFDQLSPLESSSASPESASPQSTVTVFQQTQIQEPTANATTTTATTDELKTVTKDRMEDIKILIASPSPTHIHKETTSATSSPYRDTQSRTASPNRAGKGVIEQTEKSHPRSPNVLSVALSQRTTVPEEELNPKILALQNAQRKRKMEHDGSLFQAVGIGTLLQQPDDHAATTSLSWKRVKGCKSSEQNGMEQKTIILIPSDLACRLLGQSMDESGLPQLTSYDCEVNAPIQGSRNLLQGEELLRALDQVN
In short: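 HCT116 transiently co-transfected with pGL3-HRE-luciferase and pRL-CMV; after 24 h, incubated under hypoxia with graded concentrations; luciferase activity read; mean ± SD, three independent experiments.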

HCT-116 [3] = test: Down regulation of TNF-induced VEGF protein expression in human HCT116 cells at 50 uM pretreated for 12 hrs followed by TNF stimulation and measured after 24 hrs by Western blot analysis; format: functional, cell-based
In short: (§1)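 HCT116 pretreated 12 h with 50 μM, then TNF (10 ng/mL) 24 h; whole cell extracts immunoblotted for ICAM-1, MMP-9, VEGF with tubulin as loading reference.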

[4] = molecular target: Hypoxia-inducible factor 1-alpha (Homo sapiens) (UniProt Q16665); test: Inhibition of HIF1-alpha (unknown origin)
HCT-116 [5] = test: Down regulation of TNF-induced MMP9 protein expression in human HCT116 cells at 50 uM pretreated for 12 hrs followed by TNF stimulation and measured after 24 hrs by Western blot analysis; format: functional, cell-based; in short: as §1
HCT-116 [6] = test: Induction of apoptosis in human HCT116 cells assessed as viable cells at 50 uM after 12 hrs by Annexin-V/PI-staining based flow cytometric analysis (reference value: 95.3%); format: functional; conditions: HCT-116, 12 h, read-out: Activity
HCT-116 [7] = test: Down regulation of TNF-induced ICAM-1 mRNA expression in human HCT116 cells at 50 uM pretreated for 12 hrs followed by TNF stimulation and measured after 12 hrs by Western blot analysis; format: functional, cell-based; conditions: in the assay text read “RT-PCR analysis” for “Western blot analysis”
In short: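 HCT116 preincubated 12 h with graded concentrations, then TNF 10 ng/mL for a further 12 h; ICAM-1, VEGF, MMP-9 transcripts measured by RT-PCR, GAPDH for equal RNA loading.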

HCT-116 [8] = test: Cytotoxicity against human HCT116 cells up to 50 uM after 24 hrs by MTT assay; format: cell-based; conditions: hct-116, 24 h
In short: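 Cell viability of HCT116 by MTT after 24 h exposure to graded concentrations up to 50 μM.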

[9] = molecular target: Mitogen-activated protein kinase 14 (Homo sapiens, UniProt Q16539); test: Inhibition of recombinant human p38alpha expressed in Escherichia coli
Sequence of Mitogen-activated protein kinase 14 (Q16539 whole entry, the tested form may be a part): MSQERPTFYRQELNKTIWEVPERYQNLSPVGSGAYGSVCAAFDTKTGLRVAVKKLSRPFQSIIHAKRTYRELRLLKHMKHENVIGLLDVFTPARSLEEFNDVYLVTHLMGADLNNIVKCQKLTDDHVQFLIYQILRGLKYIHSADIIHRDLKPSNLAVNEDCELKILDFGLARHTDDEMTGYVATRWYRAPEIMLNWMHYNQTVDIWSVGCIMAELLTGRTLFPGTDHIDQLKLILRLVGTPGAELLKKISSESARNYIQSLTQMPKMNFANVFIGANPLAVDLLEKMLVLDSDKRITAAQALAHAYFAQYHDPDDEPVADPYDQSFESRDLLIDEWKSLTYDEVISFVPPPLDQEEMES
In short: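 IC50 determination against ALK5 (human GST-fusion, Sf9 baculovirus) and p38α (untagged human, E. coli); values averaged from three independent experiments run in triplicate.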

HCT-116 [10] = test: Induction of apoptosis in human HCT116 cells assessed as necrotic cells at 50 uM preincubated for 12 hrs followed by TNF stimulation and measured after 24 hrs by Annexin-V/PI-staining based flow cytometric analysis (reference value: 3.6%); format: functional
HCT-116 [11] = test: Induction of apoptosis in human HCT116 cells assessed as early apoptotic cells at 50 uM preincubated for 12 hrs followed by TNF stimulation and measured after 24 hrs by Annexin-V/PI-staining based flow cytometric analysis (reference value: 2.8%); format: functional
HUVEC = test: Inhibition of TNF-induced cell migration in HUVEC at 50 uM after 24 hrs by scratch wound healing assay; format: functional, cell-based; conditions: Homo sapiens
In short: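 HUVEC scratch assay: cells pretreated with graded concentrations, with or without TNF (10 ng/mL); uncovered area photographed at 24 h.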

[12] = molecular target: T1, TGF-beta receptor type-1 (Homo sapiens) (UniProt P36897); test: Inhibition of recombinant GST-tagged human ALK5 expressed in baculovirus infected Sf9 insect cells assessed as residual activity at 10 uM
T1 sequence (whole entry): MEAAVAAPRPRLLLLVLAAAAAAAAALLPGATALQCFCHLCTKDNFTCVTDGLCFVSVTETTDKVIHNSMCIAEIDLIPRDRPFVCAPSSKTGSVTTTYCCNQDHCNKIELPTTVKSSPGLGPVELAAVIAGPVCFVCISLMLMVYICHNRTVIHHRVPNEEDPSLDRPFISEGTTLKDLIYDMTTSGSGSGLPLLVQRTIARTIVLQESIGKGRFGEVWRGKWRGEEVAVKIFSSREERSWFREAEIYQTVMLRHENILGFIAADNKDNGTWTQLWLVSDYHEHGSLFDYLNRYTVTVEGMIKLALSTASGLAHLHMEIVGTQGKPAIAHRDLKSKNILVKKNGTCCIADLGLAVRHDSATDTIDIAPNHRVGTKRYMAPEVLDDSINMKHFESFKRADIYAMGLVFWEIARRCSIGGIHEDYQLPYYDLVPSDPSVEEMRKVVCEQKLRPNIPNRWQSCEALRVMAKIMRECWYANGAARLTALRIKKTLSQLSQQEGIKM
In short: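 Single-point kinase screen at 10 μM, in duplicate; ALK5 as human GST-fusion from baculovirus/Sf9, p38α as untagged human protein from E. coli; residual activity relative to DMSO vehicle, mean ± SD of two independent experiments.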

inhibition [2]: Dose-dependent effect
inhibition [4]: Active
IC50 [9]: 104 nM
Activity [12]: 2%
SMILES: Cc1cccc(-c2nn(CC(=S)Nc3cccc(C#N)c3)cc2-c2ccnc3ccccc23)n1
Activity (HCT-116 [1]): 3.6%
Activity (HCT-116 [3]): Active
Activity (HCT-116 [5]): Active
viability at 50 µM (HCT-116 [6]): 85.2%
Activity (HCT-116 [7]): Active
Activity (HCT-116 [8]): Non-Toxic
Activity (HCT-116 [10]): 5.4%
Activity (HCT-116 [11]): 4.4%
inhibition (HUVEC): Active
